In one data set the test system is A549 NFκB-luc cell line. In words: Cytotoxicity in A549/NFκB-luc reporter cell line. The format is cell-based. The note with it: 6 hours treatment. The procedure, abridged: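 A549 cells stably carrying an NFκB-driven luciferase reporter, kept in DMEM with 10% FBS, penicillin/streptomycin and 100 μg/mL hygromycin B. Plated at 5 x 10^4 cells/well and allowed to adhere. Given 100 ng/ml TNF-α plus test compound (serial dilutions 0.00013–5 μg/mL) or vehicle for 6 h. Detergent-lysed; lysate equilibrated 30 min with ethidium bromide; fluorescence read at ex 340/em 590 nm.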

The subject of data set [1] is phosphorylated (active) NFκB p65 (pS529). Kind of data set: Intracellular staining, phosphorylated NFκB p65. The format is cell-based, human. The note with it: AsPC-1; 2.4 μg/mL; 6 hours; flow cytometry; vs vehicle control; average of 3 experiments; student's T test. The method in brief: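 AsPC-1 cells were treated 6 h with 2.4 μg/mL test compound or vehicle control. After trypsinization, 4% paraformaldehyde fixation and ice-cold ethanol permeabilization, cells were stained directly 1 h RT with PE-conjugated mouse anti-NFκB p65 (pS529) or mouse IgG isotype; no secondary. Gates were set against the isotype. Flow cytometry, 20,000 events; Student's t test vs vehicle, mean of 3 experiments.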
(In general: Flow cytometry measures light scatter and fluorescence of single cells or particles in a stream.)

Another data set has as its system BxPC-3. In words: TUNEL, BxPC-3. The format is cell-based, human. The note with it: 2.4 μg/mL, 24 hours (method), flow cytometry, average of 3 experiments. The method in brief:
(§1)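 Cells (BxPC-3 and PANC-1 in complete RPMI with 10% FBS; MIA PaCa-2 in DMEM with 5% horse serum plus 10% FBS) were seeded at 500,000 per 6-well well and adhered overnight. They received 2.4 μg/mL test compound or vehicle for 24 h, then were trypsinized, fixed (4% paraformaldehyde) and ethanol-permeabilized. TdT/fluorescein-12-dUTP labelling ran 60 min at 37°C, stopped with 20mM EDTA. Flow cytometry, 20,000 events; Student's t test vs vehicle.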

Another data set deals with PANC-1. Kind of data set: TUNEL, PANC-1. The format is cell-based, human. The note with it: 2.4 μg/mL, 24 hours (method), flow cytometry, average of 3 experiments. The method in brief: as §1
The test system of another data set is MIA PaCa2. Kind of data set: TUNEL, MIA PaCa-2. The format is cell-based, human. The note with it: 2.4 μg/mL, 24 hours (method), flow cytometry, average of 3 experiments. The procedure, abridged:
as §1

Another data set relates to MIA PaCa-2. Kind of data set: Markers of apoptosis. The format is cell-based, human. The note with it: 2.4 μg/mL, with the assays used. The method in brief: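 Caspase-3/7 luminescence. MIA PaCa-2 cells in DMEM with 5% horse serum and 10% FBS. 10,000 cells/well, adhered overnight, then given 2.4 μg/mL test compound or vehicle for 1, 3, 6 or 24 h. Equal volume of pro-luminescent DEVD substrate added, 30–60 min at RT with shaking, luminescence read. Expressed as fold over vehicle; Student's t test.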

Another data set concerns IKKα. Kind of data set: Intracellular staining, IKKα in AsPC-1. The format is cell-based, human. The note with it: 2.4 μM, 6 hours, flow cytometry, average of 3 experiments, vs vehicle.
Another data set concerns TNFAIP3. Kind of data set: Intracellular staining, TNFAIP3 in AsPC-1. The format is cell-based, human. The note with it: 2.4 μM, 6 hours, flow cytometry, average of 3 experiments, vs vehicle.
A further data set concerns TLR-1. In words: Intracellular staining, TLR-1 in AsPC-1. The format is cell-based, human. The note with it: 2.4 μM, 6 hours, flow cytometry, average of 3 experiments, vs vehicle.
A further data set has as its system TLR-3. In words: Intracellular staining, TLR-3 in AsPC-1. The format is cell-based, human. The note with it: 2.4 μM, 6 hours, flow cytometry, average of 3 experiments, vs vehicle.
The next data set concerns IRAK. Kind of data set: Intracellular staining, IRAK in AsPC-1. The format is cell-based, human. The note with it: 2.4 μM, 6 hours, flow cytometry, average of 3 experiments, vs vehicle.
A further data set concerns phosphorylated Elk. Kind of data set: Intracellular staining, phosphorylated Elk in AsPC-1. The format is cell-based, human. The note with it: 2.4 μM, 6 hours, flow cytometry, average of 3 experiments, vs vehicle.
For data set [2], the system named is TNF-related apoptosis-inducing ligand (TRAIL). Kind of data set: Intracellular staining, TRAIL in AsPC-1. The format is cell-based, human. The note with it: 2.4 μM, 6 hours, flow cytometry, average of 3 experiments, vs vehicle.
In another data set the test system is IL-8. In words: IL-8 ELISA, AsPC-1. The format is cell-based, human. The note with it: 2.4 μg/mL, 6 hours, compared to controls, significant, average of 3 experiments. (In general: ELISA stands for enzyme-linked immunosorbent assay.)
Data set [3] concerns phosphorylated Fos Ser 32. Kind of data set: Intracellular staining, phosphorylated Fos in AsPC-1. The note with it: 2.4 μM, 6 hours, flow cytometry, average of 3 experiments, vs vehicle. The format is cell-based, human.
In the next data set the test system is phosphorylated Jun Ser73. Kind of data set: Intracellular staining, phosphorylated Jun in AsPC-1. The format is cell-based, human. The note with it: 2.4 μM, 6 hours, flow cytometry, average of 3 experiments, vs vehicle.
Data set [4] concerns phosphorylated GSK3β Ser9. In words: Intracellular staining, phosphorylated GSK3β in AsPC-1. The note with it: 2.4 μM, 6 hours, flow cytometry, average of 3 experiments, not statistically significant (student's T test). The format is cell-based, human. The procedure, abridged: (§2)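 AsPC-1 cells (complete RPMI, 10% FBS, 37°C, 5% CO2) were exposed 6 h to test compound or vehicle control. They were trypsinized, fixed in 4% paraformaldehyde and permeabilized with ice-cold ethanol. Unconjugated primary antibody to the phospho-epitope (or rabbit IgG isotype) was applied 1 h RT, then PE-conjugated secondary 30 min RT. Flow cytometry, 20,000 events; Student's t test vs vehicle on the mean of 3 experiments.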

For data set [5], the system named is phosphorylated Akt Ser 473. In words: Intracellular staining, phosphorylated AKT in AsPC-1. The format is cell-based, human. The note with it: 2.4 μM, 6 hours, flow cytometry, average of 3 experiments, not statistically significant (student's T test). The method in brief:
as §2

Data set [6] has as its system phosphorylated cyclin D1 Thr 286. Kind of data set: Intracellular staining, phosphorylated cyclin D1 in AsPC-1. The format is cell-based, human. The note with it: 2.4 μM, 6 hours, flow cytometry, average of 3 experiments, not statistically significant (student's T test). The procedure, abridged: as §2
For a further data set, the system named is HUVEC cells. In words: Endothelial tube formation assay. The note with it: single experiment, preliminary, data not shown. The format is cell-based.

This note sets out measurements from PMC4934660 (Investigational new drugs, 2014).

With `COc1ccc(/C=C/CCCC[C@H](C)[C@H](O)[C@@H](O)[C@H]2NC(=O)CC3(O)NC(=O)CC3NC(=O)C[C@@H](O)CNC(=O)CN(C)C(=O)[C@@H](Cc3c(C(=O)O)[nH]c4ccccc34)NC(=O)CNC(=O)[C@H]2O)cc1` (some centres unmarked) [microsclerodermin A], the “Cytotoxicity in reporter cell line (in words)” value in the data set on A549 NFκB-luc cell line is “little or no cytotoxicity”. Moreover, the “Levels of phosphorylated (active) NFκB p65 (pS529)” value in data set [1] is reported as “significantly reduced”. The “Apoptosis (TUNEL DNA fragmentation)” value in the data set on BxPC-3 and with PANC-1 was “induced statistically significant apoptosis” in each case. For the same compound, the “DNA fragmentation (TUNEL)” value with MIA PaCa2 was “not detected”. Moreover, the Markers of apoptosis entry in the data set with MIA PaCa-2 is “no markers of apoptosis were seen”. The “Change in protein level, IKKα” value in the data set on IKKα is recorded as “no changes at the protein level”. Further, the “Change in protein level, TNFAIP3” value with TNFAIP3 is recorded as “no changes at the protein level”. Moreover, the “Change in expression, TLR-1” value with TLR-1 is listed as “No significant changes”. Moreover, the “Change in expression, TLR-3” value with TLR-3 is listed as “No significant changes”. In addition, in the data set on IRAK, the “Change in expression, IRAK” value was “No significant changes”. The “Change in expression, phosphorylated Elk” value in the data set on phosphorylated Elk is “No significant changes”. Also, the “Change in expression, TRAIL” value in data set [2] is given as “No significant changes”. Besides, the “Increase in IL-8 production” value with IL-8 is on record as “about 2.5 fold”. Besides, the “Level of phosphorylated Fos” value in data set [3] is reported as “statistically significantly upregulated”. Besides, the “Level of phosphorylated Jun” value with phosphorylated Jun Ser73 is “statistically significantly upregulated”. The “Level of phosphorylated (inactive) GSK3β” value in data set [4] is given as “increased”. For the same compound, the “Level of phosphorylated AKT” value in data set [5] is “increased”. Moreover, in data set [6], the “Level of phosphorylated cyclin D1” value is “increased”. Moreover, the Endothelial tube formation entry in the data set with HUVEC cells is recorded as “decreased tube formation”.
